Data as given in ChEMBL document CHEMBL1150169, “Fatty acid synthase inhibitors from plants: isolation, structure elucidation, and SAR studies” (J Nat Prod, 2002).
In brackets after ≈: the same amount, converted by molar mass.

Legend:
Candida albicans = assay: Antifungal activity against Candida albicans ATCC 90028; format: functional, organism-based
[1] = Inhibition of Saccharomyces cerevisiae fatty acid synthase
Procedure, shortened: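 Yeast FAS semipurified by 50% ammonium sulfate precipitation of lysate (pH 6.6 phosphate, EDTA, DTT, protease inhibitors), dialyzed, and diluted to 250 mOD/min/mL. Samples preincubated with enzyme 30 min at room temperature, then mixed 1:1 with mix of 1 mM malonyl CoA and NADPH, 40 µM acetyl CoA, and 2 mM DTT. A340 read kinetically; rate over initial 2 min. IC50 from dose-response curves.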

Cryptococcus neoformans = assay: Antifungal activity against Cryptococcus neoformans ATCC 90113; format: functional, organism-based

| Structure (SMILES) | IC50 (Candida albicans) | IC50 [1] | IC50 (Cryptococcus neoformans) |
| --- | --- | --- | --- |
| O=c1c(-c2ccc(O)cc2)coc2cc(O)cc(O)c12 [GENISTEIN] | > 50 µg/mL | > 50 µg/mL | > 50 µg/mL |
| CC(C)=CCc1c(O)ccc(C(=O)/C=C/c2ccc(O)cc2)c1O [ISOBAVACHALCONE] | 2 µg/mL (≈ 6.17 µM) | > 50 µg/mL | 45 µg/mL (≈ 139 µM) |
| O=c1cc(-c2ccc(O)c(O)c2)oc2cc(O)cc(O)c12 [LUTEOLIN] | > 50 µg/mL | 9 µg/mL (≈ 31.4 µM) | > 50 µg/mL |
| O=C1C[C@@H](c2ccc(O)cc2)Oc2cc(O)cc(O)c21 [NARINGENIN] | > 50 µg/mL | > 50 µg/mL | > 50 µg/mL |
| O=c1c(-c2ccc(O)c(O)c2)coc2cc(O)cc(O)c12 [OROBOL] | > 50 µg/mL | > 50 µg/mL | > 50 µg/mL |
| O=C(OC[C@H]1O[C@@H](OC(=O)c2cc(O)c(O)c(O)c2)[C@H](OC(=O)c2cc(O)c(O)c(O)c2)[C@@H](OC(=O)c2cc(O)c(O)c(O)c2)[C@@H]1OC(=O)c1cc(O)c(O)c(O)c1)c1cc(O)c(O)c(O)c1 [PENTAGALLOYL GLUCOSE] | > 50 µg/mL | 2.8 µg/mL (≈ 2.98 µM) | > 50 µg/mL |
| O=c1c(O)c(-c2ccc(O)c(O)c2)oc2cc(O)cc(O)c12 [QUERCETIN] | > 50 µg/mL | 12 µg/mL (≈ 39.7 µM) | > 50 µg/mL |
| CC1(C)CC[C@]2(C(=O)O)CC[C@]3(C)C(=CC[C@@H]4[C@@]5(C)C[C@@H](O)[C@H](O)[C@@](C)(CO)[C@@H]5[C@H](O)C[C@]43C)[C@@H]2C1 [TERMINOLIC ACID] | > 50 µg/mL | > 50 µg/mL | > 50 µg/mL |
| C[C@H]1[C@H](C)CC[C@]2(C(=O)O)CC[C@]3(C)C(=CC[C@@H]4[C@@]5(C)CC[C@H](O)C(C)(C)[C@@H]5CC[C@]43C)[C@H]12 [URSOLIC ACID] | > 50 µg/mL | 38 µg/mL (≈ 83.2 µM) | > 50 µg/mL |

Further lines, results first:

| IC50 (Candida albicans) | IC50 [1] | IC50 (Cryptococcus neoformans) | Structure (SMILES) |
| --- | --- | --- | --- |
| > 50 µg/mL | 50 µg/mL (≈ 176 µM) | > 50 µg/mL | COc1ccc(-c2coc3cc(O)c(O)cc3c2=O)cc1 [FORMONETIN] |
| > 50 µg/mL | > 50 µg/mL | > 50 µg/mL | O=c1c(O)c(-c2ccccc2)oc2cc(O)cc(O)c12 [GALANGIN] |
| > 50 µg/mL | > 50 µg/mL | > 50 µg/mL | COc1cc(-c2cc(=O)c3c(O)c(OC)c(OC)c(OC)c3o2)cc(OC)c1OC [GARDENIN] |
| > 50 µg/mL | 50 µg/mL (≈ 175 µM) | > 50 µg/mL | O=c1c(O)c(-c2ccc(O)cc2)oc2cc(O)cc(O)c12 [KAEMPFEROL] |
| > 50 µg/mL | 15 µg/mL (≈ 47.1 µM) | > 50 µg/mL | O=c1c(O)c(-c2cc(O)c(O)c(O)c2)oc2cc(O)cc(O)c12 [MYRICETIN] |
| > 50 µg/mL | > 50 µg/mL | > 50 µg/mL | COc1c(O[C@@H]2O[C@H](CO)[C@@H](O)[C@H](O)[C@H]2O)cc2c(=O)oc3c4c(cc5c(=O)oc1c2c35)OCO4 [NYSSOSIDE] |
| > 50 µg/mL | > 50 µg/mL | 30 µg/mL (≈ 49.1 µM) | C[C@@H]1O[C@@H](OC[C@H]2O[C@@H](Oc3c(-c4ccc(O)c(O)c4)oc4cc(O)cc(O)c4c3=O)[C@H](O)[C@@H](O)[C@@H]2O)[C@H](O)[C@H](O)[C@H]1O [RUTIN] |
| > 50 µg/mL | 25 µg/mL (≈ 45.2 µM) | > 50 µg/mL | COc1cc(O)c2c(=O)cc(-c3ccc(O)cc3)oc2c1-c1cc(-c2cc(=O)c3c(O)cc(O)cc3o2)ccc1O [SOTETSUFLAVONE] |
